Calls of active or inactive are those of the source. The calls are words filed in the database; no cut-off is given here.
How the values were obtained:
[1] = target: T1, Alpha-1A adrenergic receptor (Oryctolagus cuniculus) (UniProt O02824); experiment: Binding affinity to rabbit aorta adrenergic alpha1A receptor assessed as inhibition of phenylephrine-induced constriction after 30 mins
T1 sequence (whole entry): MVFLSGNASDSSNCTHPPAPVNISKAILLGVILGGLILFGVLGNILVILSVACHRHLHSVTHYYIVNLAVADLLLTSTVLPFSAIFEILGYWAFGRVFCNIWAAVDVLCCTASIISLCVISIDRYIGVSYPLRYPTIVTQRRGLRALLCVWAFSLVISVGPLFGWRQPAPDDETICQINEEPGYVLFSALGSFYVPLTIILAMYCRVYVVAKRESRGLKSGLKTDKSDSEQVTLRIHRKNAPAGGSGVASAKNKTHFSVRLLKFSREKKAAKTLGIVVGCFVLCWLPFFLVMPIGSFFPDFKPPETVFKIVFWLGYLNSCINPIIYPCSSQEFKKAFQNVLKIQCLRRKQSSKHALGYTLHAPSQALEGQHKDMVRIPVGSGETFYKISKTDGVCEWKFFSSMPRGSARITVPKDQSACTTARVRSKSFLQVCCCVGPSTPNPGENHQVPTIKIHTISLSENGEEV
Method in brief: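 Rabbit aortic rings (3–4 mm) held in organ bath under 20 mN resting tension, equilibrated 30 min. Cumulative phenylephrine curves (5 × 10⁻⁹–5 × 10⁻⁴ M) run without or with 30 μM antagonist after 30 min preincubation. EC50 from non-linear sigmoidal fit per experiment; concentration ratio r gives KB via Schild equation r − 1 = [B]/KB. Mean ± S.E.M of 4–6 experiments.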

Oryctolagus cuniculus = experiment: Hypotensive activity in New Zealand albino rabbit adrenergic alpha1 receptor assessed as inhibition of phenylephrine-induced rabbit systemic vascular resistance at 100 ug/kg, iv administered as bolus dose; assay type: functional, organism-based
Method in brief: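 Anaesthetised New Zealand albino rabbits of either sex (3.0 kg), given pentobarbital 40 mg/kg i.v. plus a 5 mg/kg top-up, tracheotomised, ventilated with room air and paralysed with pancuronium 1 mg/kg i.v. After 15–30 min stabilisation, phenylephrine dose-response curves (0.1–100 μg/kg, i.v.) were run with or without test compound given i.v. (0.1–100 μg/kg). Recording was continuous over 30 min. Systemic vascular resistance = MAP/cardiac output × 80 (dyn s/cm⁵).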

Rattus norvegicus = organism: Rattus norvegicus; experiment: Selectivity ratio of Ki for rat liver adrenergic alpha1B receptor to Ki for rat salivary gland adrenergic alpha 1A
Method in brief: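 [3H]-prazosin competition binding on rat liver membranes (α1B) and rat salivary gland membranes (α1A), about 150 µg protein, 45 min at 25 °C in 50 mM TRIS-HCl with 1 mM EDTA, pH 7.4. Radioligand was 0.1 nM (liver) or 0.06 nM (salivary). […] Filtration, then scintillation counting. Ki from IC50 by Cheng–Prusoff; ratio of the two Ki values.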

[2] = target: T1, Alpha-1A adrenergic receptor (Oryctolagus cuniculus); experiment: Ratio of BMY7378 KB to compound KB for rabbit aorta adrenergic alpha1A receptor assessed as inhibition of phenylephrine-induced constriction after 30 mins
[3] = target: T2, Alpha-1D adrenergic receptor (Rattus norvegicus, UniProt P23944); experiment: Antagonist activity at adrenergic alpha 1D receptor in rat thoracic aorta assessed as inhibition of noradrenaline-induced contraction after 1 hr; assay type: functional, tissue-based; conditions: read-out: pA2 (converted)
T2 sequence (P23944 whole entry): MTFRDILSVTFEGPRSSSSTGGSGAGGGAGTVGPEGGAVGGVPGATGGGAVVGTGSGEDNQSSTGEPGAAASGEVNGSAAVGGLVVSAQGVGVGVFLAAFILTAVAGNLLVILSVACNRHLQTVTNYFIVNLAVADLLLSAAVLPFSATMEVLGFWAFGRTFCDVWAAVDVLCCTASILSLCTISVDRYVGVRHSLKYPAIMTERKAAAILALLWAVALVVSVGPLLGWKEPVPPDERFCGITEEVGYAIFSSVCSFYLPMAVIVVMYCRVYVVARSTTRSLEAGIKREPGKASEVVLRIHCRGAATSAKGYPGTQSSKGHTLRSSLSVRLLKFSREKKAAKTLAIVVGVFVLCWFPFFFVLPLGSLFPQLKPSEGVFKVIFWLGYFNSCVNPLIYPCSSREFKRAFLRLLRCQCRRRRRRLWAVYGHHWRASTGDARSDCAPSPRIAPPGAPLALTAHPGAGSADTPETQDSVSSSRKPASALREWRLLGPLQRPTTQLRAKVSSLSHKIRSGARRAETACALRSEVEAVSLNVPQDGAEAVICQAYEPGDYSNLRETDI

[4] = target: T3, Alpha-1A adrenergic receptor (Rattus norvegicus, UniProt P43140); experiment: Displacement of [3H]prazosin from rat salivary gland adrenergic alpha 1A receptor after 45 mins by liquid scintillation counter
T3 sequence (P43140 whole entry): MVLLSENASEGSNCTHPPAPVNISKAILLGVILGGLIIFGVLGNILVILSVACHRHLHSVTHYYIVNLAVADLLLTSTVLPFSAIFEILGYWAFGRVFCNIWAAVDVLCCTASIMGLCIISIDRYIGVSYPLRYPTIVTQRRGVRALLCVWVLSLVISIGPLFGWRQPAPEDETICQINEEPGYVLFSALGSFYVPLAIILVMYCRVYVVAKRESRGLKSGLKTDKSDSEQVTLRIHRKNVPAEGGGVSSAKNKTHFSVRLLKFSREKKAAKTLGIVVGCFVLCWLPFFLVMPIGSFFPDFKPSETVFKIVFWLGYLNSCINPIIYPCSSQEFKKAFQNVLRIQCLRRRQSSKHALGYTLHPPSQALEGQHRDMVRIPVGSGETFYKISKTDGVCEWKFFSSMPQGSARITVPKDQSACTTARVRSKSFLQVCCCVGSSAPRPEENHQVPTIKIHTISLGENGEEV

[5] = target: T4, Alpha-1B adrenergic receptor (Rattus norvegicus, UniProt P15823); experiment: Displacement of [3H]prazosin from rat liver adrenergic alpha1B receptor after 45 mins by liquid scintillation counter
T4 sequence (P15823 whole entry): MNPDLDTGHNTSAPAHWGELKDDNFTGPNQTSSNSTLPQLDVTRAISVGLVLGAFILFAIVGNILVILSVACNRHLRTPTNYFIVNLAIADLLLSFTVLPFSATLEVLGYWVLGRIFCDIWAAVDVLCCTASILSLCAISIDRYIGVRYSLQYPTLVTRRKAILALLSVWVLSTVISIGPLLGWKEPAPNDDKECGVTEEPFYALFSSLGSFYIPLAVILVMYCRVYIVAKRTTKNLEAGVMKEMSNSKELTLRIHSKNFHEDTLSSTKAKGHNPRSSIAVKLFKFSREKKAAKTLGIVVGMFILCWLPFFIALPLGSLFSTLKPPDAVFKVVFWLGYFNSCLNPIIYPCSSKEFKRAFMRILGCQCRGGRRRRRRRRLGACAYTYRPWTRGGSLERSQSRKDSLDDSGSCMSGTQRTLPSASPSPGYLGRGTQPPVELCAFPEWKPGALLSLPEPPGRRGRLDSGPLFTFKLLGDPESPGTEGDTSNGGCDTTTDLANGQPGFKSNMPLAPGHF

[6] = target: T5, Alpha-1D adrenergic receptor (Rattus norvegicus) (UniProt P23944); conditions: Thoracic aorta
T5 sequence (whole entry): T2 sequence (P23944 whole entry)

Structure (SMILES) | Kb [1] | also measured
COc1ccc(N2CCN(CCc3ccc4c(c3)OCO4)CC2)cc1 | 870 nM | –
c1ccc(CN2CCN(c3ccccc3)CC2)cc1 | 25000 nM | –
c1ccc(N2CCN(CCOc3ccc4c(c3)OCO4)CC2)cc1 | 10300 nM | –
COc1cc2nc(N3CCN(C(=O)c4ccco4)CC3)nc(N)c2cc1OC | – | inhibition (Oryctolagus cuniculus): Active
c1ccc(N2CCN(CCc3ccc4c(c3)OCO4)CC2)cc1 | 270 nM | –
COc1ccccc1N1CCN(CCc2ccc3c(c2)OCO3)CC1 | 18 nM | Ratio Ki (Rattus norvegicus): 40; Ratio [2]: 80; inhibition (Oryctolagus cuniculus): Active; Kb [3]: 0.0251 nM; IC50 [4]: 0.269 nM; IC50 [5]: 6.03 nM; Ki [5]: 5.55 nM; pKb [6]: 10.3
COc1ccccc1N1CCN(CCN2C(=O)CC3(CCCC3)CC2=O)CC1 | 1450 nM | –
c1ccc(CCCN2CCN(c3ccccc3)CC2)cc1 | 9380 nM | –
Clc1ccc(N2CCN(CCc3ccc4c(c3)OCO4)CC2)cc1 | 1240 nM | –
c1ccc(CCCCN2CCN(c3ccccc3)CC2)cc1 | 1420 nM | –
c1ccc(OCCN2CCN(c3ccccc3)CC2)cc1 | 7320 nM | –
c1ccc(N2CCN(Cc3ccc4c(c3)OCO4)CC2)cc1 | 25000 nM | –
c1ccc(N2CCN(CCCc3ccc4c(c3)OCO4)CC2)cc1 | 3800 nM | –
c1ccc(N2CCN(CCCCc3ccc4c(c3)OCO4)CC2)cc1 | 9380 nM | –
COc1ccccc1N1CCN(CCCc2ccc3c(c2)OCO3)CC1 | 130 nM | –
c1ccc(N2CCN(CCCOc3ccc4c(c3)OCO4)CC2)cc1 | 27500 nM | –
c1ccc(CCN2CCN(c3ccccc3)CC2)cc1 | 1460 nM | –
Fc1ccc(N2CCN(CCc3ccc4c(c3)OCO4)CC2)cc1 | 410 nM | –
